Measured values published in ChEMBL document CHEMBL2146365, “Design and synthesis of EGFR dimerization inhibitors and evaluation of their potential in the treatment of psoriasis” (Bioorg Med Chem, 2012).

Tests used:
[1] = Growth inhibition of HPV-16 transformed human CCD-1106 cells after 72 hrs by MTT assay; type: functional; conditions: CCD-1106, 72 h
How it was run: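 Cells were seeded at 10,000 cells/well in keratinocyte serum-free medium with L-glutamine, bovine pituitary extract and EGF, at 37 °C under 5% CO2, and attached overnight. Eight drug concentrations were run with six in-plate replicates, DMSO <1%, for 72 h. MTT (0.5 mg/ml) was added for 2 h, formazan was dissolved in 90% isopropanol/10% DMSO and A590 was read. Growth is expressed relative to the untreated control.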

[2] = Antioxidant activity in bovine brain assessed as inhibition of iron-ascorbate-induced lipid peroxidation by thiobarbituric acid test; type: functional, tissue-based, Bos taurus
How it was run: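 Hit compounds were tested for inhibition of lipid peroxidation by the thiobarbituric acid (TBA) assay. Propyl gallate served as the standardizing positive control, tested at 100 µM.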

[3] = molecular target: Epidermal growth factor receptor (Homo sapiens) (UniProt P00533); test: Inhibition of phosphorylated EGFR dimerization in HPV-16 transformed human CCD-1106 cells at 123.6 uM after 30 mins by densitometric analysis; type: cell-based
How it was run: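 CCD-1106 cells were exposed to compounds for 30 min at 37 °C, then stimulated with EGF 50 ng/mL for 10 min. They were cross-linked with 2 mM BS3 for 30 min at room temperature and quenched with Tris (pH 7.5). Lysates were run on SDS-PAGE and immunoblotted for phospho-EGFR (Tyr1173) and total EGFR. The ~340 kDa dimer band was quantified by densitometry against the no-inhibitor control.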

[4] = molecular target: Epidermal growth factor receptor (Homo sapiens) (UniProt P00533); test: Inhibition of EGFR-mediated ERK1 phosphorylation in HPV-16 transformed human CCD-1106 cells at 120.7 uM after 30 mins by densitometric analysis; type: cell-based
How it was run: (§1)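 CCD-1106 cells were treated with compound for 30 min at 37 °C, then stimulated with EGF. Lysates were separated by SDS-PAGE, blotted to nitrocellulose and blocked in 3% BSA/NaTT. Blots were probed with p-ERK (E-4) or p-p38 (D-8) antibodies, detected by ECL and quantified by densitometry.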

[5] = molecular target: Epidermal growth factor receptor (Homo sapiens) (UniProt P00533); test: Inhibition of EGFR-mediated ERK2 phosphorylation in HPV-16 transformed human CCD-1106 cells at 120.7 uM after 30 mins by densitometric analysis; type: cell-based; how it was run: as §1

Chain of Epidermal growth factor receptor (Homo sapiens) (P00533 whole entry): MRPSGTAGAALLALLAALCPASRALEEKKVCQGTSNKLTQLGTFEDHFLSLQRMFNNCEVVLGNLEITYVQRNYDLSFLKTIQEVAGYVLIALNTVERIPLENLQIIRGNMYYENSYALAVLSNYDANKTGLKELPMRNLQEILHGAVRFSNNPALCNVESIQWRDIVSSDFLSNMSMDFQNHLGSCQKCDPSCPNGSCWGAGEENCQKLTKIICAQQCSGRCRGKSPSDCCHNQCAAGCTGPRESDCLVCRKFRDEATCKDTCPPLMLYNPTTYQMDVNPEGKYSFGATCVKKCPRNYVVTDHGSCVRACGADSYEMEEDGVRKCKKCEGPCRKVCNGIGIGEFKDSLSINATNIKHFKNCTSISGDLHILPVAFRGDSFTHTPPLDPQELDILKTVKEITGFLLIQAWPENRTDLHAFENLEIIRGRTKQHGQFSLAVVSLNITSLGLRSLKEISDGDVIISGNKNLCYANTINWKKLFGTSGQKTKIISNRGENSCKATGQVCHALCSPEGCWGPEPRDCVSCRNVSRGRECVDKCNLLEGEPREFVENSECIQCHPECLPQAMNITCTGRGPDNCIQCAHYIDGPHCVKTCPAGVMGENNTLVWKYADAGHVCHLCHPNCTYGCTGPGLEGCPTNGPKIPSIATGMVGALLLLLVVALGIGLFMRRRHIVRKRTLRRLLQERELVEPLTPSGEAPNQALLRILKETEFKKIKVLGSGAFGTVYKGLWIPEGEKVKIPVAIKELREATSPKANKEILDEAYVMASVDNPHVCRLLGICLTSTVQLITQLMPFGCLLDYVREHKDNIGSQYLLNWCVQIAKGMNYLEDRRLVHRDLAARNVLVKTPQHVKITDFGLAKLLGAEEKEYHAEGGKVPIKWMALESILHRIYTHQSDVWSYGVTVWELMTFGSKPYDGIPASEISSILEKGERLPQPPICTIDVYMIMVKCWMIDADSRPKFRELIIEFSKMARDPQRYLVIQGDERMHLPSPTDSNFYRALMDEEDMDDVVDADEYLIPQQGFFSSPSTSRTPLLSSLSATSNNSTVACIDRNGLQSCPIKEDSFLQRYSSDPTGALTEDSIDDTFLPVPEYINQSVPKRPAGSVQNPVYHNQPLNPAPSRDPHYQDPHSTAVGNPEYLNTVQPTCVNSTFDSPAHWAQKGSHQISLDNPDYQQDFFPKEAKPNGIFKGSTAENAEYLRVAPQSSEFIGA

IC50 [2]	inhibition [3]	inhibition [4]	inhibition [5]	Structure (SMILES)	GI50 ([1]; read-out: GI50)	GI50 ([1]; read-out: pGI50 (converted))
				CCOc1cc(/C=N\Nc2nc3c(c(=O)n(C)c(=O)n3C)n2Cc2ccc([N+](=O)[O-])cc2)cc(OCC)c1OCC	18.9 µM	19.1 µM
				CCOc1cc(/C=N\Nc2nc3c(c(=O)n(C)c(=O)n3C)n2Cc2ccc(Cl)cc2)ccc1O	5.21 µM	5.25 µM
				CCOc1cc(/C=N\Nc2nc3c(c(=O)n(C)c(=O)n3C)n2Cc2ccccc2[N+](=O)[O-])ccc1O	8.5 µM	8.51 µM
				CCOC(=O)c1ccccc1Cn1c(N/N=C\c2ccc(O)c(OCC)c2)nc2c1c(=O)n(C)c(=O)n2C	106 µM	107 µM
3410 µM	16%	42%	33%	CC(C)C(=O)NNC(=O)c1c(O)c2ccccc2n(C)c1=O	14.9 µM	
				CCOc1cc(/C=N\Nc2nc3c(c(=O)n(C)c(=O)n3C)n2Cc2ccccc2OC)cc(OCC)c1OCC	5.16 µM	5.13 µM
				CCOc1cc(/C=N\Nc2nc3c(c(=O)n(C)c(=O)n3C)n2Cc2ccccc2)cc(OCC)c1OCC	4.65 µM	4.68 µM
				CCOc1cc(/C=N\Nc2nc3c(c(=O)n(C)c(=O)n3C)n2Cc2ccc(C)cc2)ccc1O	9.75 µM	9.77 µM
				CCOc1cc(/C=N\Nc2nc3c(c(=O)n(C)c(=O)n3C)n2Cc2ccc(C)cc2)cc(OCC)c1OCC	9.83 µM	10 µM
